Among the data in ChEMBL document CHEMBL1132374, “Sulfonamidopyrrolidinone factor Xa inhibitors: potency and selectivity enhancements via P-1 and P-4 optimization” (J Med Chem, 1999) are Ki and APTT values, retold here.

Molecules are shown by their SMILES.

One data set concerns the target Prothrombin (Homo sapiens, UniProt P00734). In words: Inhibition of human coagulation factor II. In a few lines:
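Human thrombin, final 1 nM, in 0.05 M Tris, 0.15 M NaCl, 0.1% PEG-8000, pH 7.5, room temperature. Inhibitor preincubated with enzyme 30 min, then reaction started with Pefachrome TH (50 µM final). p-Nitroanilide release read continuously at 405 nm for 5 min, under 10% substrate consumed. IC50 taken from initial velocities; apparent Ki by Cheng-Prusoff, assuming competitive inhibition.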

The target of another data set is Coagulation factor X (Homo sapiens, UniProt P00742). The experiment in a line: Inhibition of human coagulation factor Xa.
For data set [1], the target named is Tissue factor (Homo sapiens) (UniProt P13726). The experiment in a line: (§1) Activated partial thromboplastin time measured. It is filed as functional. In a few lines:
(§2)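 Citrated human, dog (mongrel) and rat (Sprague-Dawley) plasma, freshly thawed, mixed 1:1 with compound dilutions. Clotting started on an automatic coagulation timer with actin-activated cephaloplastin reagent and 0.035 M CaCl2. Value is the concentration that doubles plasma clotting time.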

The nature of data set [2]: as §1. It counts as ADME. The procedure, abridged: as §2

Broadly, the Ki is a measure of affinity in units of concentration, obtained from inhibition or displacement. Read a high Ki as a looser hold on the target.

Sequence of Coagulation factor X (P00742 41-179 limits assumed): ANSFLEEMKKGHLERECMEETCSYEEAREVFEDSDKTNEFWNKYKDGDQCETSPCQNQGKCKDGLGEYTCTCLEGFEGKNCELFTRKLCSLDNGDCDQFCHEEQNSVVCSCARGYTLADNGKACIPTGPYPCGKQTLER
Sequence of Coagulation factor X (P00742 235-488 limits assumed): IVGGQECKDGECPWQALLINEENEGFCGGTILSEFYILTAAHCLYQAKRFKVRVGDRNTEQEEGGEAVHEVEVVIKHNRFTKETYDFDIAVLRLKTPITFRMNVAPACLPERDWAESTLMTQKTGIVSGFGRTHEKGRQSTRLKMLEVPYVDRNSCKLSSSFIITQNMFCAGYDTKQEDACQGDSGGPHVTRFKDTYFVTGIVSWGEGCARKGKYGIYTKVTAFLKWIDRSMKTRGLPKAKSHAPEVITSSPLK
Sequence of Tissue factor (Homo sapiens) (P13726 whole entry): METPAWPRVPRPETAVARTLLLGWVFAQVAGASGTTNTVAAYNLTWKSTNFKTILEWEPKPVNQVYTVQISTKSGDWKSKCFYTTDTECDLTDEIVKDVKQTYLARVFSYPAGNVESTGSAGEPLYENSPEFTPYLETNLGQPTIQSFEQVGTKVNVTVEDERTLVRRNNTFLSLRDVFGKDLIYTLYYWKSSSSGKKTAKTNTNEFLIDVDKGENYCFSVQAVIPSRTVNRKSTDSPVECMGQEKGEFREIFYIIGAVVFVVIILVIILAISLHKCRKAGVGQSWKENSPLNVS

With `COc1ccc2ccc(S(=O)(=O)N[C@H]3CCN(Cc4cccc(C(=N)N)c4)C3=O)cc2c1`, on Prothrombin, the affinity corresponds to a Ki of 1430 nM. On to `COc1ccc2ccc(S(=O)(=O)N[C@H]3CCN(Cc4cc(N)cc(C(=N)N)c4)C3=O)cc2c1`, for which the Ki at Prothrombin was above 4000 nM; on Coagulation factor X, 1200 nM. Take `COc1ccc2ccc(S(=O)(=O)N[C@H]3CCN(Cc4ccc(O)c(C(=N)N)c4)C3=O)cc2c1`: the Ki is above 4000 nM at Prothrombin and 983 nM on Coagulation factor X. On the same counts, the results for `COC(=O)COc1ccc(C(=N)N)cc1CN1CC[C@H](NS(=O)(=O)c2ccc3ccc(OC)cc3c2)C1=O` are 263 nM and 8 nM.

As for `N=C(N)c1cccc(CN2CC[C@H](NS(=O)(=O)c3ccc(-c4ccncc4)cc3)C2=O)c1`, the Ki on Prothrombin is above 4000 nM; on Coagulation factor X, 130 nM. `N=C(N)c1cccc(CN2CC[C@H](NS(=O)(=O)c3ccc(-c4ccon4)s3)C2=O)c1`: the results for the Ki at Prothrombin and on Coagulation factor X were above 4000 nM and 49 nM, respectively. On the same counts, the results for `N=C(N)c1ccc(N)c(CN2CC[C@H](NS(=O)(=O)c3ccc(-c4cccnc4)s3)C2=O)c1` are 2600 nM and 6 nM.

In the case of `N=C(N)c1ccc(N)c(CN2CC[C@H](NS(=O)(=O)c3ccc(-c4ccon4)s3)C2=O)c1`, the results for the Ki at Prothrombin and at Coagulation factor X were 2230 nM and 7 nM, respectively.

`COc1nccc(-c2ccc(S(=O)(=O)N[C@H]3CCN(Cc4cccc(C(=N)N)c4)C3=O)s2)n1`: the Ki was above 4000 nM at Prothrombin and 150 nM at Coagulation factor X.

As to `COc1ccc2ccc(S(=O)(=O)N(C)[C@H]3CCN(Cc4cc(C(=N)N)ccc4NC(C)=O)C3=O)cc2c1`, the inhibition constant (Ki) on Prothrombin was above 4000 nM; on Coagulation factor X it was 919 nM. The like results for `N=C(N)c1cccc(CN2CC[C@H](NS(=O)(=O)c3ccc(-c4ccccn4)s3)C2=O)c1` were, in that order, above 4000 nM and 140 nM. The like results for `COc1ccc2ccc(S(=O)(=O)N[C@H]3CCN(Cc4cc(C(=N)N)ccc4O)C3=O)cc2c1` were, in that order, 206 nM and 3 nM. The like results for `N=C(N)c1cccc(CN2CC[C@H](NS(=O)(=O)c3ccc(-c4ccccn4)cc3)C2=O)c1` were, in that order, 4000 nM and 150 nM. The compound `COc1ccc2ccc(S(=O)(=O)N(C)[C@H]3CCN(Cc4cccc(C(=N)N)c4)C3=O)cc2c1` displayed a Ki on Prothrombin of 1050 nM. On the same count and under the same terms, under `N=C(N)c1cccc(CN2CC[C@H](NS(=O)(=O)c3ccc(-c4ccncc4)s3)C2=O)c1` stands 3000 nM. Regarding `N=C(N)c1cccc(CN2CC[C@H](NS(=O)(=O)c3ccc(-c4cccnc4)cc3)C2=O)c1`, the Ki at Prothrombin worked out at 1960 nM; on Coagulation factor X, 210 nM. The like results for `COc1ccc2ccc(S(=O)(=O)N[C@H]3CCN(Cc4cc(C(=N)N)ccc4OCC(=O)O)C3=O)cc2c1` were, in that order, above 4000 nM and 1300 nM. For the compound `N=C(N)c1cccc(CN2CC[C@H](NS(=O)(=O)c3ccc(-c4ccccc4)cc3)C2=O)c1`, the Ki at Prothrombin is above 4000 nM; at Coagulation factor X, 160 nM.

As to `N=C(N)c1ccc(F)c(CN2CC[C@H](NS(=O)(=O)c3ccc(-c4cccnc4)s3)C2=O)c1`, the Ki at Prothrombin turned out to be 4000 nM; at Coagulation factor X, 130 nM. In the case of `N=C(N)c1ccc(O)c(CN2CC[C@H](NS(=O)(=O)c3ccc(-c4cccnc4)s3)C2=O)c1`, the figures for the inhibitory constant (Ki) at Prothrombin and at Coagulation factor X were 2800 nM and 2 nM, respectively. The APTT in data set [1] amounted to 0.32 µM. Turning to `N=C(N)c1cccc(CN2CC[C@H](NS(=O)(=O)c3ccc(-c4cc[n+]([O-])cc4)cc3)C2=O)c1`, the Ki is above 4000 nM at Prothrombin and 330 nM at Coagulation factor X. With `C[n+]1ccc(-c2ccc(S(=O)(=O)N[C@H]3CCN(Cc4cccc(C(=N)N)c4)C3=O)cc2)cc1`, the Ki is above 4000 nM at Prothrombin and 130 nM at Coagulation factor X. The like results for `Cn1ccnc1-c1ccc(S(=O)(=O)N[C@H]2CCN(Cc3cccc(C(=N)N)c3)C2=O)cc1` were, in that order, above 4000 nM and 2600 nM. Consider `N=C(N)c1cccc(CN2CC[C@H](NS(=O)(=O)c3ccc(-c4cccnc4)s3)C2=O)c1`, for which the Ki at Prothrombin was above 4000 nM; on Coagulation factor X, 41 nM. On the same counts, the results for `COc1ccc2ccc(S(=O)(=O)N[C@H]3CCN(Cc4cc(C(=N)N)ccc4N)C3=O)cc2c1` are 278 nM and 6 nM. In data set [2], `COc1ccc2ccc(S(=O)(=O)N(C)[C@H]3CCN(Cc4csc(C(=N)N)c4)C3=O)cc2c1` showed an APTT of 1.5 µM.

In the case of `COc1ccc2ccc(S(=O)(=O)N(C)[C@H]3CCN(Cc4cc(C(=N)N)ccc4N)C3=O)cc2c1`, the Ki came to 201 nM at Prothrombin and 4 nM at Coagulation factor X.

With `N=C(N)c1ccc(O)c(CN2CC[C@H](NS(=O)(=O)c3ccc(-c4ccon4)s3)C2=O)c1`, the Ki on Prothrombin was 2220 nM; at Coagulation factor X it was 3 nM.
